Test results published in article PMC2796831 (Integrative biology : quantitative biosciences from nano to …, 2009).
Numbered stars: 1 amine (or outer) side, 2 acyl side, 3 side chain; on linkers, the order of the positions; unused ones are H or OH. Square brackets hold non-standard residues; d marks the D form. Peptide text beside a SMILES is read from it. * marks the point of attachment. X1 = CCN1C(=CC=CC=CC2=[N+](CCCCCC(=O)NCCN3C(=O)CC(*)C3=O)c3ccc(S(=O)(=O)[O-])cc3C2(C)C)C(C)(C)c2cc(S(=O)(=O)O)ccc21; Suc = O=C(CCC(=O)[*:2])[*:1]; Ahx = NCCCCCC(=O)O

Key:
HT1080 xenografted mice = assay: Confocal imaging of live mouse tissues after IV injection; assay type: in vivo; details: for Nuclear uptake in live tumor and tissues: 10 nmol IV, confocal stacks of live tissue, 30 minutes and 6 hours
Outline: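 Xenografted HT1080 nude mice got 10 nmol Cy5-labelled peptide IV. Five minutes before sacrifice at 30 min or 6 h, they received IV Hoechst 33342 (250 µg) and rhodamine dextran (800 µg) to mark nuclei and blood pool. Organs were held on ice in HBSS and imaged unfixed by confocal microscopy within 30 min, as 3D stacks 5–60 µm deep. Excitation was 630, 405 and 535 nm.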

naïve athymic nude mice = assay: Acute toxicity of unlabeled peptides after IV injection; assay type: in vivo; details: 5 µmol/kg IV, isoflurane anesthesia, unlabeled peptide
Biodistribution = assay type: in vivo, mice; details: for Time for blood Cy5 fluorescence to decline to the same level: 10 nmol IV, blood from tail artery, average of three mice (Fig. 3B)
Outline: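 Athymic nude mice carried HT1080 xenografts from 2 million cells injected into the mammary fat pad 5–7 days earlier. Each received 10 nmol Cy5-labelled peptide into the tail vein. Tail-artery blood in capillaries was imaged for Cy5 (640 nm excitation, 700 nm emission). At 30 min and 6 h, organ pieces were homogenised in 10 mM Tris pH 7.6 with 1% SDS, boiled, centrifuged and imaged frozen. Concentration came from tissue-specific spiked standard curves. SUV = (moles/g tissue)/(moles injected/body weight).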

[1] = 10 nmol injection, assuming 20–25g mouse
[2] = athymic nude, mouse, kidney, iv, 10 nmol
[3] = athymic nude, mouse, liver, iv, 10 nmol
[4] = athymic nude, mouse, tumor, iv, 10 nmol

SMILES: CCN1C(=CC=CC=CC2=[N+](CCCCCC(=O)NCCN3C(=O)CC(SC[C@@H](NC(=O)[C@@H](CCCNC(=N)N)NC(=O)[C@@H](CCCNC(=N)N)NC(=O)[C@@H](CCCNC(=N)N)NC(=O)[C@@H](CCCNC(=N)N)NC(=O)[C@@H](CCCNC(=N)N)NC(=O)[C@@H](CCCNC(=N)N)NC(=O)[C@@H](CCCNC(=N)N)NC(=O)[C@@H](CCCNC(=N)N)NC(=O)[C@@H](CCCNC(=N)N)NC(=O)CNC(=O)[C@H](C)NC(=O)[C@H](CC(C)C)NC(=O)CNC(=O)[C@H](CC(C)C)NC(=O)[C@@H]4CCCN4C(=O)CCCCCNC(=O)[C@@H](CCC(=O)O)NC(=O)[C@@H](CCC(=O)O)NC(=O)[C@@H](CCC(=O)O)NC(=O)[C@@H](CCC(=O)O)NC(=O)[C@@H](CCC(=O)O)NC(=O)[C@@H](CCC(=O)O)NC(=O)[C@@H](CCC(=O)O)NC(=O)[C@@H](CCC(=O)O)NC(=O)CCC(=O)O)C(N)=O)C3=O)c3ccc(S(=O)(=O)[O-])cc3C2(C)C)C(C)(C)c2cc(S(=O)(=O)O)ccc21 (stereo partly drawn) [ACPP, succinyl-e8-(x)-PLGLAG-r9-c(Cy5)-NH2] (Suc-[dE][dE][dE][dE][dE][dE][dE][dE][Ahx]PLGLAG[dR][dR][dR][dR][dR][dR][dR][dR][dR][dC](X1)-NH2)
- Nuclear uptake in live tumor and tissues (HT1080 xenografted mice): below the detection limit
- Nuclear uptake in live tissues at 10 times the usual dose (HT1080 xenografted mice; 100 nmol or 5 µmol/kg IV, one mouse): no detectable nuclear uptake in any tissue
- Tumor fluorescence signal (confocal) compared with CPP (HT1080 xenografted mice; HT1080 tumors, 30 minutes and 6 hours after 10 nmol IV (Fig. 5A, B)): about four times higher
- Acute effect (naïve athymic nude mice): no acute effect
- Time for blood Cy5 fluorescence to decline to the same level (Biodistribution): 30 min
- Final peptide concentration in kidney based on SUV (Biodistribution; [1]): 8 to 17 µmol/kg
- Tumor SUV compared with CPP (Biodistribution; 30 minutes after 10 nmol IV, HT1080 tumor homogenate, n=4 ACPP, n=3 CPP): slightly but not significantly greater
- Tumor uptake (SUV) relative to muscle (Biodistribution; 6 hours after 10 nmol IV, HT1080 tumor): roughly 4 fold
- tissue uptake dose at 0.5 h (Biodistribution; [2]): 28 %ID
- tissue uptake dose at 6 h (Biodistribution; [2]): 48 %ID
- tissue uptake dose at 0.5 h (Biodistribution; [3]): 21 %ID
- tissue uptake dose at 6 h (Biodistribution; [3]): 33 %ID
- SUV at 6 h (Biodistribution; [4]): 174 SUV
- tissue uptake at 6 h (Biodistribution; [4]): 1.7 %ID/g

SMILES: CCN1C(=CC=CC=CC2=[N+](CCCCCC(=O)NCCN3C(=O)CC(SC[C@@H](NC(=O)[C@@H](CCCNC(=N)N)NC(=O)[C@@H](CCCNC(=N)N)NC(=O)[C@@H](CCCNC(=N)N)NC(=O)[C@@H](CCCNC(=N)N)NC(=O)[C@@H](CCCNC(=N)N)NC(=O)[C@@H](CCCNC(=N)N)NC(=O)[C@@H](CCCNC(=N)N)NC(=O)[C@@H](CCCNC(=N)N)NC(=O)[C@H](N)CCCNC(=N)N)C(N)=O)C3=O)c3ccc(S(=O)(=O)[O-])cc3C2(C)C)C(C)(C)c2cc(S(=O)(=O)O)ccc21 (stereo partly drawn) [CPP, r9-c(Cy5)-NH2]
- Nuclear uptake in live tumor and tissues (HT1080 xenografted mice): below the detection limit
- Time for blood Cy5 fluorescence to decline to the same level (Biodistribution): 3 min
- Final peptide concentration in liver based on SUV (Biodistribution; [1]): 8 to 17 µmol/kg
- tissue uptake dose at 0.5 h (Biodistribution; [2]): 8 %ID
- tissue uptake dose at 6 h (Biodistribution; [2]): 9 %ID
- tissue uptake dose at 0.5 h (Biodistribution; [3]): 90 %ID
- tissue uptake dose at 6 h (Biodistribution; [3]): 84 %ID
